We go through 39 compounds from ChEMBL document CHEMBL1955853, “Discovery of 3,4-dihydropyrimidin-2(1H)-ones with inhibitory activity against HIV-1 replication” (Bioorg Med Chem Lett, 2012).

Data set [1] has as its system Human immunodeficiency virus 1. Nature of the data set: Antiviral activity against HIV1 LAI infected in human CEMx174 cells coexpressing GFP preincubated for 1 hr measured after 5 days by fluorimetry. Type of data set: functional, organism-based. To be noted: Human immunodeficiency virus 1, LAI. The method, boiled down:
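CEM reporter cells carrying an EGFP cassette driven by the HIV promoter were seeded at 4000 cells/well. They were infected with HIV-1 LAI at MOI 3 and incubated 5 days at 37 °C, 5% CO2. EGFP fluorescence intensity was read on a plate reader. Values are the geometric mean of two determinations, with each value within 25% of the mean.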

Data set [2] can be described thus: Cytotoxicity against human CEMx174 cells. Type of data set: cell-based. The method, boiled down:
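CC50 is the compound concentration that reduces viability of uninfected cells by 50%. Values are the geometric mean of two determinations, with each value within 25% of the mean.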

A value given as a limit tells only on which side of the number the result lay.

Usually EC50 stands for the concentration at which the effect is half-maximal. Read a high EC50 as a need for much substance. A word on the CC50: it is the concentration that lowers cell viability or growth by half. Lower therefore signals greater toxicity to the cells.

Regarding `CCOC(=O)C1=C(C)NC(=O)NC1c1cccc(O)c1` (stereo not given), the EC50 in data set [1] is greater than 10 µM.
On to `CC1=C(C(=O)OCC2CCCCC2)C(c2ccc(O)cc2)NC(=O)N1` (stereo not given), for which, in data set [1], the response was half-maximal at 0.431 µM (EC50). For the same compound, in data set [2], the CC50 is greater than 10 µM.
In data set [1], `CCC1=C(C(=O)OCC2CCCCC2)C(c2cccc(O)c2)NC(=O)N1` (racemic) yielded a half-maximal effective concentration (EC50) of 0.087 µM. For the same compound, in data set [2], the cytotoxic concentration (CC50) is greater than 10 µM.
`CC1=C(C(=O)OC2CCCCC2)C(c2cccc(O)c2)NC(=O)N1` (stereo not given) displayed an EC50 in data set [1] greater than 10 µM. In data set [2], this compound displayed a CC50 greater than 10 µM.
On to `CCC1=C(C(=O)OCC2CCCCC2)C(c2ccc(C#N)cc2)NC(=O)N1` (stereo not given), for which the response in data set [1] was half-maximal at 0.061 µM (EC50). This compound showed a CC50 in data set [2] greater than 10 µM.
For `CC1=C(C(=O)NCC2CCCCC2)C(c2cccc(O)c2)NC(=O)N1` (stereo not given), the EC50 in data set [1] is greater than 10 µM.
In the case of `CC1=C(C(=O)OCc2ccccc2)C(c2cccc(O)c2)NC(=O)N1` (stereo not given), the half-maximal effective concentration (EC50) in data set [1] was greater than 10 µM. This compound also displayed a CC50 in data set [2] greater than 10 µM.
`CCCC1=C(C(=O)OCC2CCCCC2)C(c2cccc(O)c2)NC(=O)N1` (stereo not given) came in with an EC50 in data set [1] of 0.286 µM. Further, in data set [2], the cytotoxic concentration (CC50) was greater than 10 µM.
The like results for `CCC1=C(C(=O)OCC2CCCCC2)C(c2ccc(NC(C)=O)cc2)NC(=O)N1` (stereo not given) were, in that order, 0.063 µM and greater than 10 µM.
Taken in the same sequence, the figures for `CCC1=C(C(=O)OCC2CCCCC2)C(c2ccc(N)cc2)NC(=O)N1` (stereo not given) were 0.151 µM and greater than 10 µM.
The like results for `CCC1=C(C(=O)OCC2CCCCC2)C(c2cccc([N+](=O)[O-])c2)NC(=O)N1` (stereo not given) were, in that order, 0.335 µM and greater than 10 µM.
Compound `CC1=C(C(=O)OCC2CCCCC2)C(c2cccc(O)c2)NC(=O)N1` (racemic) returned an EC50 in data set [1] of 0.529 µM. This compound came in with a CC50 in data set [2] greater than 10 µM.
On to `CCC1=C(C(=O)OCC2CCCCC2)C(c2ccc(O)cc2)NC(=O)N1` (stereo not given), for which the 50% effective concentration (EC50) in data set [1] is 0.031 µM. In addition, the CC50 in data set [2] is greater than 10 µM.
Compound `C#CC1=C(C(=O)OCC2CCCCC2)C(c2cccc(O)c2)NC(=O)N1` (stereo not given) yielded a 50% effective concentration (EC50) in data set [1] of 2.2 µM. Also, in data set [2], the CC50 is greater than 1 µM.
Consider `CC1=C(C(=O)OCC2CCCCC2)[C@@H](c2cccc(O)c2)NC(=O)N1`, for which the EC50 in data set [1] was greater than 10 µM. In data set [2], the CC50 was greater than 10 µM.
On to `CCC1=C(C(=O)OCC2CCCCC2)C(c2ccc([N+](=O)[O-])cc2)NC(=O)N1` (stereo not given), for which, in data set [1], the midpoint of the response, the EC50, lay at 0.141 µM. This compound showed a CC50 in data set [2] greater than 10 µM.
Taken in the same sequence, the figures for `CC1=C(C(=O)OCC2CCCCC2)[C@H](c2cccc(O)c2)NC(=O)N1` were 0.233 µM and greater than 10 µM.
Taken in the same sequence, the figures for `CCC1=C(C(=O)OCC2CCCCC2)C(c2cccc(N)c2)NC(=O)N1` (stereo not given) were 0.159 µM and greater than 10 µM.
In data set [1], `CC1=C(C(=O)OCC2CCCCC2)C(c2cccc(O)c2)N(C)C(=O)N1` (stereo not given) yielded an EC50 greater than 10 µM. Further, the CC50 in data set [2] was greater than 10 µM.
The compound `O=C1NC(CCl)=C(C(=O)OCC2CCCCC2)C(c2cccc(O)c2)N1` (stereo not given) gave a half-maximal effective concentration (EC50) in data set [1] of 0.359 µM. In addition, in data set [2], the 50% cytotoxic concentration (CC50) was greater than 3 µM.
The like results for `CCC1=C(C(=O)OCC2CCCCC2)[C@@H](c2cccc(O)c2)NC(=O)N1` were, in that order, greater than 10 µM and greater than 10 µM.
Taken in the same sequence, the figures for `CCC1=C(C(=O)OCC2CCCCC2)C(c2ccc(C(=O)O)cc2)NC(=O)N1` (stereo not given) were greater than 10 µM and greater than 10 µM.
The like results for `Cc1ccnc2c1NC(=O)c1cccnc1N2C1CC1` [NEVIRAPINE] were, in that order, 0.15 µM and greater than 10 µM.
As for `CC1=C(C(=O)OCC2CCCCC2)C(c2cccc(O)c2)NC(=S)N1` (stereo not given), in data set [1], the EC50 is greater than 10 µM. The CC50 in data set [2] was greater than 10 µM.
For the compound `CCC1=C(C(=O)OCC2CCCCC2)[C@H](c2cccc(O)c2)NC(=O)N1`, the EC50 in data set [1] was found to be 0.038 µM. The compound further returned a CC50 in data set [2] greater than 10 µM.
Taken in the same sequence, the figures for `O=C1NC(C2CC2)=C(C(=O)OCC2CCCCC2)C(c2cccc(O)c2)N1` (stereo not given) were greater than 10 µM and greater than 10 µM.
For the compound `CC(C)C1=C(C(=O)OCC2CCCCC2)C(c2cccc(O)c2)NC(=O)N1` (stereo not given), in data set [1], the EC50 was greater than 10 µM.
In data set [1], `CCC1=C(C(=O)OCC2CCCCC2)C(c2ccc(F)cc2)NC(=O)N1` (stereo not given) gave an EC50 of 0.024 µM. The same compound returned a CC50 in data set [2] greater than 10 µM.
The like results for `CC1=C(C(=O)OCC2CCCCC2)C(c2cccc(O)c2)NC(=O)N1C` (stereo not given) were, in that order, greater than 10 µM and greater than 10 µM.
The like results for `O=C1NC(c2ccccc2)=C(C(=O)OCC2CCCCC2)C(c2cccc(O)c2)N1` (stereo not given) were, in that order, greater than 10 µM and greater than 10 µM.
Taken in the same sequence, the figures for `CCC1=C(C(=O)OCC2CCCCC2)C(c2ccc(C(=O)OC)cc2)NC(=O)N1` (stereo not given) were 0.122 µM and greater than 10 µM.
In the case of `CCC1=C(C(=O)OCC2CCCCC2)C(c2ccc(N(C)C)cc2)NC(=O)N1` (stereo not given), the EC50 in data set [1] is 0.177 µM. For the same compound, the CC50 in data set [2] was greater than 10 µM.
Regarding `CC1=C(C(=O)O)C(c2cccc(O)c2)NC(=O)N1` (stereo not given), the EC50 in data set [1] is greater than 10 µM. Moreover, the CC50 in data set [2] was greater than 10 µM.
As for `CCC1=C(C(=O)OCC2CCCCC2)C(c2ccc(NC)cc2)NC(=O)N1` (stereo not given), the EC50 in data set [1] is 0.108 µM. The compound further came in with a CC50 in data set [2] greater than 10 µM.
Taken in the same sequence, the figures for `CC1=C(C(=O)OCC2CCCCC2)C(c2ccccc2O)NC(=O)N1` (stereo not given) were greater than 10 µM and greater than 10 µM.
Taken in the same sequence, the figures for `CCC1=C(C(=O)OCC2CCCCC2)C(c2cccc(O)c2)NC(=S)N1` (stereo not given) were greater than 10 µM and greater than 10 µM.
Taken in the same sequence, the figures for `Cc1nc(=O)[nH]c(-c2cccc(O)c2)c1C(=O)OCC1CCCCC1` were greater than 10 µM and greater than 10 µM.
Compound `COc1cccc(C2NC(=O)NC(C)=C2C(=O)OCC2CCCCC2)c1` (stereo not given) displayed a half-maximal effective concentration (EC50) in data set [1] of 1.27 µM. This compound also had a CC50 in data set [2] greater than 10 µM.
The like results for `CCC1=C(C(=O)OCC2CCCCC2)C(c2ccc(Cl)cc2)NC(=O)N1` (stereo not given) were, in that order, 0.088 µM and greater than 10 µM.
